Results: ChEMBL document CHEMBL5260818, “Anti-influenza activity of diazaadamantanes combined with monoterpene moieties” (Bioorg Med Chem Lett, 2017)

Tests used:
Influenza A virus [1] = assay: Antiviral activity against Influenza A virus A A/California/07/09 (H1N1)pdm09; assay type: functional, organism-based
[2] = Selectivity index, ratio of CC50 for cytotoxicity against MDCK cells to IC50 for antiviral activity against Influenza A virus A/Puerto Rico/8/34 (H1N1) infected in MDCK cells assessed as inhibition of viral growth; assay type: toxicity, cell-based; conditions: dog, read-out: Ratio CC50/IC50
Procedure, shortened: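 SI is CC50 (MTT, uninfected MDCK, 48 h) divided by IC50 (hemagglutination titre of progeny virus from MDCK cells infected at moi 0.01 after 1 h compound pre-incubation), both from triplicate concentration series.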

Influenza A virus [3] = assay: Antiviral activity against Influenza A virus A/Puerto Rico/8/34 (H1N1) infected in MDCK cells assessed as inhibition of viral growth preincubated with cells for 1 hrs followed by compound addition and measured after 24 hrs by TCD titration based assay; assay type: functional, organism-based
Procedure, shortened: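 Compounds dissolved in DMSO and diluted in MEM with 1 μg/ml trypsin, then added to MDCK cells for 1 h at 36 °C before infection (moi 0.01). Cultures were kept 24 h at 36 °C, 5% CO2. Supernatant virus progeny was grown in MDCK cells for 48 h, then titred by hemagglutination. Each concentration was run in triplicate, and IC50 was calculated.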

[4] = Cytotoxicity against MDCK cells incubated for 48 hrs by MTT assay; assay type: toxicity, cell-based, Canis lupus familiaris; conditions: dog
Procedure, shortened: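 Uninfected MDCK cells were exposed to the dissolved compounds for 48 h at 36 °C, 5% CO2. Cells were washed twice with PBS, then given MTT ([…] in PBS) for 1 h. Formazan was dissolved in DMSO and OD read at 535 nm against concentration. Three parallels per concentration, and CC50 was calculated.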

Row | Structure (SMILES) | IC50 (Influenza A virus [1]) [µM] | selectivity ratio [2] | IC50 (Influenza A virus [3]) [µM] | CC50 at 48 h [4] [µM]
1 | CC(C)=CCCC(C)CCNC1C2CC3CC(C2)CC1C3 (stereo unspecified) | 18 |  |  | 
2 | CC(C)=CCC/C(C)=C\C1N2CC3(C)CN1CC(C)(C2)C3=O (stereo unspecified) |  | 2 | > 99 | 242
3 | CC(C)=CCCC(C)CC1N2CC3(C)CN1CC(C)(C2)C3=O (stereo unspecified) |  | 3 | 66 | 178
4 | CC12CN3CC(C)(CN(C1)C3C1=CC(=O)[C@H]3C[C@@H]1C3(C)C)C2=O (stereo partly specified) |  | 8 | 113 | 907
5 | CC(CCCC(C)(C)O)CC1N2CC3(C)CN1CC(C)(C2)C3=O (stereo unspecified) |  | 3 | 260 | > 904
6 | CC1=CC[C@@H](CC2N3CC4(C)CN2CC(C)(C3)C4=O)C1(C)C (stereo partly specified) |  | < 2 | > 331 | 533
7 | CC12CN3CN(C1)CC(C)(C3)C2NCC1=CC[C@H]2C[C@@H]1C2(C)C (stereo partly specified) |  | 3 | 64 | 196
8 | CC12CN3CC(C)(CN(C1)C3C1=CC[C@H]3C[C@@H]1C3(C)C)C2=O (stereo partly specified) |  |  | > 1000 | > 1000
9 | CC(=O)[C@@H]1C[C@H](CC2N3CC4(C)CN2CC(C)(C3)C4=O)C1(C)C (stereo partly specified) |  |  | > 943 | > 943
10 | CC12CN3CN(C1)CC(C)(C3)C2N (stereo unspecified) |  | > 13 | 143 | > 1820
11 | CC(CCCC(C)(C)O)CCNC1C2(C)CN3CN(C2)CC1(C)C3 (stereo unspecified) |  | 7 | 134 | 979
12 | CC(C)=CCCC(C)CCNC1C2(C)CN3CN(C2)CC1(C)C3 (stereo unspecified) |  | 30 | 8 | 239
13 | CC(C)=CCC/C(C)=C\CNC1C2(C)CN3CN(C2)CC1(C)C3 (stereo unspecified) |  |  | > 1040 | > 1040
14 | CC(N)C12CC3CC(CC(C3)C1)C2 (stereo unspecified) [RIMANTADINE] |  | 8 | 42 | 
